Four molecules from ChEMBL document CHEMBL3822384, “2-(3-Methoxyphenyl)quinazoline Derivatives: A New Class of Direct Constitutive Androstane Receptor (CAR) Agonists” (J Med Chem, 2016) can be followed below.

The term EC50 denotes the concentration giving half of the maximal effect. A lower EC50 goes with greater potency.

Common to all, as to type: cell-based
The target of one data set is T1, AHR (Homo sapiens, UniProt P35869).
T1 sequence (P35869 whole entry): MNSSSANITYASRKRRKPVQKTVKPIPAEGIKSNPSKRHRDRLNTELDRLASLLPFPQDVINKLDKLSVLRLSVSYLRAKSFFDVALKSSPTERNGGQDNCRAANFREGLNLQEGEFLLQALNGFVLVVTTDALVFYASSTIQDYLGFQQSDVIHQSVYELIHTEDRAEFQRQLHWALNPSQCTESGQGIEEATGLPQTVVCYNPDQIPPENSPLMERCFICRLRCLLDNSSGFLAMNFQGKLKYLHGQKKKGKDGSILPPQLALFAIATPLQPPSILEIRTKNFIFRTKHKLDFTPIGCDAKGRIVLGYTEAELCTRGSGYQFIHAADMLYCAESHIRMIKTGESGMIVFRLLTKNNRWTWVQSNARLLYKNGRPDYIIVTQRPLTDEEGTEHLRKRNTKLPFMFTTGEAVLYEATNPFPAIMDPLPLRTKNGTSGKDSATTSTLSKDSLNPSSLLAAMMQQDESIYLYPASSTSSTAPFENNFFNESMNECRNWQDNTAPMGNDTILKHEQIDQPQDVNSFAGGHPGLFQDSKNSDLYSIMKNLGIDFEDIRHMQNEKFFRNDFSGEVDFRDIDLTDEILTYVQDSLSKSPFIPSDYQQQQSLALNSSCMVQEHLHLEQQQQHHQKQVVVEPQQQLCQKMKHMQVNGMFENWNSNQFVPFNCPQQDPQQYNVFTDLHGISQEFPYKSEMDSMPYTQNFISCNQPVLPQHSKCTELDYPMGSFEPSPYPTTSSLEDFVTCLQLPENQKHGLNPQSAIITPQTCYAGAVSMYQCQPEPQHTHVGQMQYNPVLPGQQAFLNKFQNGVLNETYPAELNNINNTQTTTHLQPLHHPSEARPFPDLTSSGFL
Nature of the data set: (§1) Agonist activity at AHR expressed in human HepG2 cells after 24 hrs by pXRE-luciferase reporter gene assay. As to conditions: human, HepG2 cells expressing AHR; read-out: Imax; call rule not given here. On the technique in general: A reporter such as luciferase makes a cellular process visible.

The target in data set [1] is T2, Nuclear receptor subfamily 1 group I member 3 (Homo sapiens, UniProt Q14994).
T2 sequence (Q14994 whole entry): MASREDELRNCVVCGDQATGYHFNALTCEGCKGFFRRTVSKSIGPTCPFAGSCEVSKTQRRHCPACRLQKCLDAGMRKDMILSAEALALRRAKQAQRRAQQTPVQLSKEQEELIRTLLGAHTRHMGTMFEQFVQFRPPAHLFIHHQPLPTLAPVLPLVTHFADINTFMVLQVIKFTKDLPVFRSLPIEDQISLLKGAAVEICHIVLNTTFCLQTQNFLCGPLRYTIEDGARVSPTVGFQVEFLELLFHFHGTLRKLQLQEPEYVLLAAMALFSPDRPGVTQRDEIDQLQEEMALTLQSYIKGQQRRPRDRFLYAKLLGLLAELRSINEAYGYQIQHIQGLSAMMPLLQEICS
Nature of the data set: Agonist activity at CAR expressed in human HepG2 cells at 1 to 20 uM after 48 hrs by p(ER6)3-luciferase reporter gene assay. The settings on record: hepg2, 48 h. In a few lines: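 HepG2 cells transiently co-transfected with p(ER6)3-luc reporter, wild-type CAR expression vector and pRL-TK normalization plasmid; after 24 h stabilization, treated with compounds or vehicle (DMSO 0.1%, v/v) for 48 h. Firefly and Renilla luciferase read; fold change versus vehicle (set to 1), means ± SD of triplicates from a representative experiment.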

A further data set has as its system HepG2. The experiment in a line: Cytotoxicity against human HepG2 cells assessed as cell viability after 24 hrs by MTS assay. The settings on record: hepg2, 24 h.
In data set [2] the target is T2, Nuclear receptor subfamily 1 group I member 3. The experiment in a line: Agonist activity at human CAR expressed in human HepG2 cells assessed as upregulation of CYP2B6 mRNA expression at 1 uM after 24 hrs by qRT-PCR method. As to conditions: hepg2, 24 h.
Data set [3] addresses T3, Aryl hydrocarbon receptor (Homo sapiens, UniProt P35869).
T3 sequence (P35869 whole entry): T1 sequence (P35869 whole entry)
The data set is described as §1.

In the case of `Clc1cc2c(cc1Cl)Oc1cc(Cl)c(Cl)cc1O2` [2,3,7,8-TETRACHLORODIBENZO-P-DIOXIN], at AHR, the Emax at 24 h came to 59%.

`Clc1ccc(-c2nc3sccn3c2/C=N/OCc2ccc(Cl)c(Cl)c2)cc1`: the Activity result in data set [1] was “Active”; in the data set with HepG2, “Non-toxic”; in data set [2], “Active”.

Regarding `COc1cccc(-c2nc(O)c3ccccc3n2)c1`, the result in data set [1] was Active.

Regarding `Cc1ccc2cc3c(ccc4ccccc43)c3c2c1CC3` [3-METHYLCHOLANTHRENE], the Emax at 24 h at AHR is 119%. Further, the EC50 in data set [3] amounted to 490 nM.
